In experiment [1] the target is Neuronal acetylcholine receptor; alpha4/beta2. Kind of experiment: Potency to displace [3H]nicotine binding to Nicotinic acetylcholine receptor alpha4-beta2 immuno-isolated from M10 cells. In kind it is cell-based, Gallus gallus.
The nature of experiment [2]: Potency to displace [3H]IMI binding to Nicotinic acetylcholine receptor from Drosophila head membranes. More on the design: species or system Drosophila melanogaster. Put shortly:
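Drosophila head membranes as receptor source, competition against [3H]IMI binding; IC50 (concentration giving 50% inhibition of specific binding) fitted by iterative nonlinear least-squares regression.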

The subject of a further experiment is Drosophila melanogaster. Kind of experiment: Selectivity ratio of Ki of Nicotinic acetylcholine receptor of Drosophila to Nicotinic acetylcholine receptor alpha4-beta2.

The term Ki denotes the dissociation constant of the complex between target and ligand, obtained from inhibition or displacement. High values mean weaker binding, low ones tighter binding. Take `[N-]=[N+]=Nc1cc(Cn2ccsc2=N)cnc1Cl`: the Ki worked out at 0.00047 µM in experiment [1] and 0.75 µM in experiment [2]. In addition, the Selectivity with Drosophila melanogaster worked out at 1600.

For `[N-]=[N+]=Nc1cncc(Cn2ccnc2N[N+](=O)[O-])c1`, the Ki in experiment [1] was determined as 5.4 µM; in experiment [2] it was 0.54 µM. The Selectivity in the experiment with Drosophila melanogaster came out at 10.

On to `[N-]=[N+]=Nc1cc(Cn2ccs/c2=N\[N+](=O)[O-])cnc1Cl`, for which the Ki in experiment [1] turned out to be 0.17 µM; in experiment [2] it was 0.0039 µM. Moreover, the Selectivity in the experiment with Drosophila melanogaster amounted to 44.

Regarding `O=[N+]([O-])/N=c1\sccn1Cc1ccc(Cl)nc1`, the Ki in experiment [1] was 0.17 µM; in experiment [2], 0.00035 µM. Further, in the experiment on Drosophila melanogaster, the Selectivity is 486.

On to `[N-]=[N+]=Nc1ccncc1Cn1ccnc1N[N+](=O)[O-]`, for which the Ki was 95.8 µM in experiment [1] and 3.6 µM in experiment [2]. Further, in the experiment with Drosophila melanogaster, the Selectivity was 27.

`[N-]=[N+]=Nc1cc(CN2CCNC2=N[N+](=O)[O-])cnc1Cl` [5-AZIDOIMIDACLOPRID] had a Ki in experiment [1] of 0.34 µM.

For `O=[N+]([O-])Nc1nccn1Cc1ccc(Cl)nc1` [DEHYDROIMIDACLOPRID], the Ki stood at 0.47 µM in experiment [1] and 0.00085 µM in experiment [2]. For the same molecule, the Selectivity in the experiment on Drosophila melanogaster came to 553.

In the case of `N=c1sccn1Cc1ccc(Cl)nc1`, the Ki is 0.00039 µM in experiment [1] and 0.1 µM in experiment [2]. Besides, the Selectivity in the experiment on Drosophila melanogaster is 256.

For `[N-]=[N+]=Nc1ccncc1Cn1ccsc1=N`, the figures for the inhibition constant Ki in experiment [1] and in experiment [2] were 0.82 µM and 30 µM, respectively. The Selectivity in the experiment on Drosophila melanogaster is 36.

Take `[N-]=[N+]=Nc1cc(CN2CCN=C2N)cnc1Cl`: the results for the Ki in experiment [1] and in experiment [2] were 0.0026 µM and 5.7 µM, respectively. In the experiment with Drosophila melanogaster, the Selectivity amounted to 2190.

In the case of `N#C/N=c1\sccn1Cc1cnc(Cl)c(N=[N+]=[N-])c1`, the inhibition constant Ki in experiment [1] amounted to 0.12 µM; in experiment [2], 0.028 µM. Further, in the experiment with Drosophila melanogaster, the Selectivity worked out at 4.3.

`[N-]=[N+]=Nc1cc(Cn2ccnc2N[N+](=O)[O-])cnc1Cl`: the Ki was found to be 0.3 µM in experiment [1] and 0.013 µM in experiment [2]. In addition, the Selectivity with Drosophila melanogaster is 23.

In the case of `[N-]=[N+]=Nc1cc(Cl)ncc1Cn1ccnc1N[N+](=O)[O-]`, the inhibition constant Ki stood at 16.9 µM in experiment [1] and 0.46 µM in experiment [2]. Further, the Selectivity with Drosophila melanogaster amounted to 37.

In turn, `CN1CCC[C@H]1c1cccnc1` [NICOTINE] came in with an inhibitory constant (Ki) in experiment [2] of 2 µM.

In experiment [2], `Clc1ccc(C2CC3CCC2N3)cn1` (stereo unspecified) [EPIBATIDINE] came in with an inhibition constant (Ki) of 0.22 µM.

As for `N=C1NCCN1Cc1ccc(Cl)nc1` [DESNITROIMIDACLOPRID], the Ki in experiment [1] worked out at 0.0022 µM; in experiment [2] it was 0.8 µM. In addition, in the experiment with Drosophila melanogaster, the Selectivity came to 364.

In the case of `[N-]=[N+]=Nc1cc(Cl)ncc1Cn1ccsc1=N`, the Ki in experiment [1] was determined as 0.11 µM; in experiment [2] it was 3.2 µM. In the experiment with Drosophila melanogaster, the Selectivity was determined as 29.

Take `O=[N+]([O-])NC1=NCCN1Cc1ccc(Cl)nc1` [IMIDACLOPRID]: in experiment [1], the inhibition constant Ki was found to be 0.72 µM.

As for `[N-]=[N+]=Nc1cncc(Cn2ccsc2=N)c1`, the Ki in experiment [1] is 0.0083 µM; in experiment [2] it was 7.2 µM. Moreover, the Selectivity with Drosophila melanogaster came to 867.

Regarding `N#C/N=c1\sccn1Cc1ccc(Cl)nc1` [THIACLOPRID OLEFIN], the Ki in experiment [1] was 0.12 µM; in experiment [2] it was 0.0014 µM. Moreover, in the experiment with Drosophila melanogaster, the Selectivity came out at 86.

In experiment [2], `[N-]=[N+]=Nc1cc(CN2CCN/C2=N\[N+](=O)[O-])cnc1Cl` [5-AZIDOIMIDACLOPRID] came in with a Ki of 0.024 µM. In the experiment with Drosophila melanogaster, the Selectivity came out at 14.

`O=[N+]([O-])/N=C1\NCCN1Cc1ccc(Cl)nc1` [IMIDACLOPRID] had a Ki in experiment [2] of 0.0022 µM. The Selectivity in the experiment on Drosophila melanogaster is 327.

(Values after ChEMBL document CHEMBL1135484, “Structural features of azidopyridinyl neonicotinoid probes conferring high affinity and selectivity for mammalian alpha4beta2 and Drosophila nicotinic receptors” (J Med Chem, 2002).)
